Here are results for two molecules from PMC8427789 (ACS Omega, 2021).

The target in test [1] is T1, recombinant human protein tyrosine phosphatase 1B (PTP-1B) (Homo sapiens, UniProt P18031).
T1 sequence (P18031 1-435): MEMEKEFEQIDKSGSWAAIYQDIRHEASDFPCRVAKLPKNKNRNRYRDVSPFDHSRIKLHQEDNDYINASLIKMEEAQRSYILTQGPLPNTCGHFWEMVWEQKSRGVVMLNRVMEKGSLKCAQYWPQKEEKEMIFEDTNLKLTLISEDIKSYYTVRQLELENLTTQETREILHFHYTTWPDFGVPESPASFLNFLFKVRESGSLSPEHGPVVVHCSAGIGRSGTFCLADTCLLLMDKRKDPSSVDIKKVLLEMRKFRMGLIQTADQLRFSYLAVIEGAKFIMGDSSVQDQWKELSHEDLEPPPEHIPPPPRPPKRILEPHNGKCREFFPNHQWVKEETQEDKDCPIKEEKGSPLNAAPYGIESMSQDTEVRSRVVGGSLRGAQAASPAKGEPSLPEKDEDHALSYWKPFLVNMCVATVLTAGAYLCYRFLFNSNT
The test is described as follows: PTP-1B activity assay. The test is classed as biochemical.

Test [2] has as its target T2, PTP-1B (Homo sapiens, UniProt P18031).
T2 sequence (P18031 1-435): T1 sequence (P18031 1-435)
The test is described as follows: PTP-1B kinetic studies. It counts as biochemical. In outline:
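Recombinant human PTP-1B in 100 mM tris buffer, pH 6.8. Test compound at 0.03, 0.07 and 0.1 mM, dissolved in DMSO or buffer, preincubated 5 min with enzyme (solution at 1.56 mg/mL). Then p-NPP added at 0.6–3 mM for 20 min at room temperature, absorbance read at 415 nm. Lineweaver–Burk double-reciprocal plots made; Vmax, Km and Ki from nonlinear regression fit.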

The target of test [3] is yeast α-glucosidase (yeast AG) (Saccharomyces cerevisiae, UniProt P53051). Kind of test: biochemical.
yeast α-glucosidase (yeast AG), sequence (P53051 2-589): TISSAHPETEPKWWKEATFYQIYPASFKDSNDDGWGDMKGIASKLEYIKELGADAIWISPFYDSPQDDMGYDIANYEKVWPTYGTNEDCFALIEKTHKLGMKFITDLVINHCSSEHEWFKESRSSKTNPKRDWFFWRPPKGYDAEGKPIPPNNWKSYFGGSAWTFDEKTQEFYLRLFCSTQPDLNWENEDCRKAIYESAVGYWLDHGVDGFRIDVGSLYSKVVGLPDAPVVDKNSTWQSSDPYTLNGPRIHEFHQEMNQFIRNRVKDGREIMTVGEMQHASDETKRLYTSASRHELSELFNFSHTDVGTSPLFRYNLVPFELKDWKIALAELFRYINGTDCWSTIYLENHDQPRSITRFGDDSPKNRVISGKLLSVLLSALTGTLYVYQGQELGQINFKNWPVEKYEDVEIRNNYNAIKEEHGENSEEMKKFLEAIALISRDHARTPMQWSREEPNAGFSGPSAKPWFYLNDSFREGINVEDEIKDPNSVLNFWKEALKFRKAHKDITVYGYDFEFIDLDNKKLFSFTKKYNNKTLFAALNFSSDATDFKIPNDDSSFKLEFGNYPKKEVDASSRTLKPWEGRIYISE

Usually IC50 stands for the concentration needed to halve the response being measured. One may read the Ki as a dissociation constant, usually derived from enzyme kinetics or from competition with a known ligand. A higher Ki goes with a looser hold on the target. Usually Vmax stands for the rate approached at saturating substrate.

As to `COC(=O)c1c(O)ccc2oc3cc(CO)cc(O)c3c(=O)c12` [Compound 3, sydowinin B], the half-maximal inhibitory concentration (IC50) in test [1] came to 81 ± 4 µM. Further, the Ki in test [2] worked out at 27.5 µM. The “type of inhibition of PTP-1B” value in test [2] (Lineweaver–Burk plot) is “noncompetitive”. Further, in test [2] (PTP-1B, p-NPP), the maximal velocity (Vmax) worked out at 1.308 mM/min.
Consider `C[C@H]1O[C@H](O[C@H]2[C@H](O)[C@@H](O)[C@@H](O[C@H]3[C@H](O)[C@@H](O)C(O)O[C@@H]3CO)O[C@@H]2CO)[C@H](O)[C@@H](O)[C@@H]1N[C@H]1C=C(CO)[C@@H](O)[C@H](O)[C@H]1O` (some centres unmarked) [acarbose], for which half-maximal inhibition in test [3] (IC50) was put at 403 ± 10 µM.
